From ChEMBL document CHEMBL1125801, “Fluorinated colchicinoids: antitubulin and cytotoxic properties” (J Med Chem, 1991)
pEC50: −log10 of the molar value.

Tests used:
Tubulin (Bos taurus) [1] = target: T1, Tubulin (Bos taurus) (UniProt Q6B856+Q862L2+Q862F3); details: at 2 µM
P388 [2] = test: Cytotoxic activity against P388 mouse lymphocytic leukemia cell line; assay type: functional; details: read-out: ED50 (the source's name)
Tubulin (Bos taurus) [3] = target: T1, Tubulin (Bos taurus); details: at 2 µM; remark: listed apart in the source
[4] = Retention time of the compound.; assay type: ADME
J774.2 [5] = test: Cytotoxic activity against mouse macrophage cell line J774.2 after 72 hr; assay type: functional; details: J774.2, 72 h, read-out: ED50 (the source's name)
How it was run: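 Mouse macrophage-like J774.2 (wild type) cells were incubated with or without drug for 72 h, before controls reached confluency, in triplicate per concentration.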

Tubulin (Bos taurus) [6] = target: T1, Tubulin (Bos taurus); details: at 5 µM
P388 [7] = test: Cytotoxic activity against P388 mouse lymphocytic leukemia cell line (doxorubicin resistant).; assay type: functional; details: read-out: ED50 (the source's name)
Tubulin (Bos taurus) [8] = target: T1, Tubulin (Bos taurus); details: at 5 µM; remark: listed apart in the source
[9] = Partition coefficient (logP); assay type: physicochemical; details: octanol/water
J774 [10] = test: Cytotoxic activity against mouse macrophage cell line J7.VBL-1; assay type: functional; details: read-out: ED50 (the source's name)
J774 [11] = test: (§1) Cytotoxic activity against mouse macrophage cell line J7.COL-100.; assay type: functional; details: read-out: ED50 (the source's name)
J774.2 [12] = test: Cytotoxic activity against mouse macrophage cell line J774.2; assay type: functional; details: read-out: ED50 (the source's name)
[13] = Retention time of the compound; NT-Not Tested; assay type: ADME
J774 [14] = test: as §1; assay type: functional; details: J774, read-out: ED50
How it was run: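 Colchicine-resistant variant of mouse macrophage-like J774.2, kept in 100 μM colchicine. Cells were exposed with or without drug in triplicate per concentration for 72 h, ending before controls reached confluency, and then living cells were counted.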

Row | SMILES | ITP (Tubulin (Bos taurus) [1]) [%] | pEC50 (P388 [2]) | ITP (Tubulin (Bos taurus) [3]) [%] | tR [4] [min] | pEC50 (J774.2 [5]) | ITP (Tubulin (Bos taurus) [6]) [%] | pEC50 (P388 [7]) | ITP (Tubulin (Bos taurus) [8]) [%] | logP [9] | pEC50 (J774 [10]) | pEC50 (J774 [11]) | pEC50 (J774.2 [12]) | tR [13] [min] | ITP (Tubulin (Bos taurus) [6]; at 100 µM) [%] | pEC50 (J774 [14])
1 | COc1cc2c(c(OC)c1OC)-c1cc/c(=N/CC(F)(F)F)c(O)cc1C(NC(=O)C(F)(F)F)CC2 (configuration not stated) | 15 | 7.30 | 30 | 10.6 | 6.70 | 45 | 7.05 | 35 | 1.36 | 5.54 | 5.06 | – | – | – | –
2 | COc1cc2c(c(OC)c1OC)-c1ccc(=O)c(OC)cc1C(NC(=O)C(F)(F)F)CC2 (configuration not stated) | – | 5.82 | – | – | – | – | 4.89 | – | 2.08 | < 4.70 | – | 5.41 | 5.9 | 10 | –
3 | COc1cc2c(c(OC)c1OC)-c1ccc(=O)c(O)cc1C(NC(=O)C(F)(F)F)CC2 (configuration not stated) | – | 5.52 | – | – | – | – | 5.22 | – | 1.82 | 4.70 | 5.31 | 5.52 | – | 44 | –
4 | COc1cc2c(c(OC)c1OC)-c1ccc(=N)c(O)cc1C(NC(=O)C(F)(F)F)CC2 (configuration not stated) | 42 | 7.89 | 48 | 5.7 | – | 82 | 7.22 | 79 | 2.32 | 5.89 | 5.35 | 8.00 | – | – | –
5 | COc1cc2c(c(OC)c1OC)-c1ccc(OC)c(=O)cc1[C@@H](NC(=O)C(F)(F)F)CC2 | – | 8.40 | – | 5.4 | – | – | 7.40 | – | 1.72 | 6.10 | 4.85 | 8.00 | – | – | –
6 | COc1cc2c(c(OC)c1OC)-c1cc/c(=N/CCF)c(O)cc1C(NC(C)=O)CC2 (configuration not stated) | – | 7.64 | – | 5.1 | – | – | 6.33 | – | 1.7 | 5.32 | 4.49 | 6.82 | – | – | –
7 | CC/N=c1/ccc2c(cc1O)C(NC(C)=O)CCc1cc(OC)c(OC)c(OC)c1-2 (configuration not stated) | – | 8.30 | – | 7.5 | – | – | 6.49 | – | 2.34 | 5.72 | 4.82 | 8.00 | – | – | –
8 | COc1c(O)cc2c(c1OC)-c1ccc(SC)c(=O)cc1C(NC(C)=O)CC2 (configuration not stated) | – | – | – | 3.8 | – | – | – | – | 1.43 | – | – | – | – | – | –
9 | COc1cc2c(c(OC)c1O)-c1ccc(OC)c(=O)cc1C(NC(C)=O)CC2 (configuration not stated) | – | 7.02 | – | 3 | – | – | 5.91 | – | 0.48 | 4.20 | 3.85 | 6.52 | – | – | –
10 | COc1c(O)cc2c(c1OC)-c1ccc(SC)c(=O)cc1C(NC(=O)C(F)(F)F)CC2 (configuration not stated) | – | – | – | 5.3 | – | – | – | – | 2.61 | – | – | – | – | – | –
11 | COc1cc2c(c(OC)c1O)-c1ccc(OC)c(=O)cc1C(NC(=O)C(F)(F)F)CC2 (configuration not stated) | 17 | 7.40 | 24 | 3.8 | – | 35 | 6.92 | 47 | 1.67 | 5.30 | 4.98 | 7.40 | – | – | –
12 | COc1cc2c(c(OC)c1OC)-c1ccc(=N)c(O)cc1C(NC(C)=O)CC2 (configuration not stated) | – | 7.89 | – | 4 | – | – | 6.40 | – | 0.3 | 4.82 | 4.15 | 7.70 | – | – | –
13 | COc1cc2c(c(OC)c1OC)-c1ccc(OC)c(=O)cc1[C@@H](NC(C)=O)CC2 [COLCHICINE] | – | 7.92 | – | 3.9 | – | – | 6.33 | – | 0.6 | 4.77 | 3.70 | 7.22 | – | – | –
14 | COc1cc2c(c(OC)c1OC)-c1ccc(=O)c(OC)cc1C(NC(C)=O)CC2 (configuration not stated) | – | 4.82 | – | – | – | – | 4.82 | – | 1 | < 4.30 | – | 5.25 | 3.9 | – | –
15 | COc1cc2c(c(OC)c1OC)-c1cc/c(=N/CC(F)(F)F)c(O)cc1C(NC(C)=O)CC2 (configuration not stated) | – | 7.29 | – | 7.4 | – | – | 6.05 | – | 1.45 | 4.77 | 4.30 | 6.72 | – | – | –
16 | COc1cc2c(c(OC)c1OC)-c1ccc(=O)c(O)cc1C(NC(C)=O)CC2 (configuration not stated) | – | 5.92 | – | – | – | – | 5.00 | – | 1.2 | < 4.30 | – | 5.51 | – | – | < 3.00
